Here are results for 10 compounds from ChEMBL document CHEMBL3992509, “Discovery of a Highly Potent, Selective, and Metabolically Stable Inhibitor of Receptor-Interacting Protein 1 (RIP1) for the Treatment of Systemic Inflammatory Response Syndrome” (J Med Chem, 2017).

A short description of data set [1]: Intrinsic clearance in human liver microsomes assessed per mg protein in presence of NADPH by LC-MS/MS analysis. In kind it is ADME, microsome. Conditions: read-out: CLH. Background: Liver microsomes are a subcellular fraction often used to study metabolism.
Data set [2] is described as follows: Half life in human liver microsomes in presence of NADPH by LC-MS/MS analysis. In kind it is ADME, microsome.
A short description of data set [3]: Half life in mouse liver microsomes in presence of NADPH by LC-MS/MS analysis. In kind it is ADME, microsome.
Data set [4] can be described thus: Intrinsic clearance in mouse liver microsomes assessed per mg protein in presence of NADPH by LC-MS/MS analysis. In kind it is ADME, microsome. The note with it: read-out: CLH.
The target in data set [5] is Indoleamine 2,3-dioxygenase 1 (Homo sapiens, UniProt P14902). The data set can be described thus: Inhibition of recombinant human IDO expressed in Escherichia coli assessed as reduction in kynurenine production at 200 uM using L-tryptophan as substrate after 3 hrs by methylene blue dye based assay. The essentials:
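Reaction mix: 50 mM MES pH 6.5, 20 mM ascorbate, 2250 U/mL catalase, 10 μM methylene blue, 200 μM L-Trp, 100 nM recombinant IDO, 200 μM compound or DMSO. Incubated 37 °C for 3 h; kynurenine colour read at 321 nm.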

Data set [6] deals with Mus musculus. The data set can be described thus: Protection against TNFalpha-induced multiorgan damage in C57BL/6J mouse assessed as inhibition of TNFalpha-induced increase in IL-6 level at 6 mg/kg, ip administered as single dose 17 mins before TNFalpha injection measured 12 hrs post TNFalpha injection. In kind it is functional, organism-based. Put shortly: (§1)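 C57BL/6 mice given mTNFα IV, then a single 6 mg/kg IP compound dose 17 min before TNFα. Blood taken 12 h after TNFα for mIL-6 and mIL-1β.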

For data set [7], the system named is Mus musculus. The data set can be described thus: Protection against TNFalpha-induced multiorgan damage in C57BL/6J mouse assessed as inhibition of TNFalpha-induced increase in IL-1beta level at 6 mg/kg, ip administered as single dose 17 mins before TNFalpha injection measured 12 hrs post TNFalpha injection. The data set is classed as functional, organism-based. Put shortly:
as §1

In data set [8] the target is T1, Receptor-interacting serine/threonine-protein kinase 1 (Homo sapiens, UniProt Q13546).
T1 sequence (Q13546 whole entry): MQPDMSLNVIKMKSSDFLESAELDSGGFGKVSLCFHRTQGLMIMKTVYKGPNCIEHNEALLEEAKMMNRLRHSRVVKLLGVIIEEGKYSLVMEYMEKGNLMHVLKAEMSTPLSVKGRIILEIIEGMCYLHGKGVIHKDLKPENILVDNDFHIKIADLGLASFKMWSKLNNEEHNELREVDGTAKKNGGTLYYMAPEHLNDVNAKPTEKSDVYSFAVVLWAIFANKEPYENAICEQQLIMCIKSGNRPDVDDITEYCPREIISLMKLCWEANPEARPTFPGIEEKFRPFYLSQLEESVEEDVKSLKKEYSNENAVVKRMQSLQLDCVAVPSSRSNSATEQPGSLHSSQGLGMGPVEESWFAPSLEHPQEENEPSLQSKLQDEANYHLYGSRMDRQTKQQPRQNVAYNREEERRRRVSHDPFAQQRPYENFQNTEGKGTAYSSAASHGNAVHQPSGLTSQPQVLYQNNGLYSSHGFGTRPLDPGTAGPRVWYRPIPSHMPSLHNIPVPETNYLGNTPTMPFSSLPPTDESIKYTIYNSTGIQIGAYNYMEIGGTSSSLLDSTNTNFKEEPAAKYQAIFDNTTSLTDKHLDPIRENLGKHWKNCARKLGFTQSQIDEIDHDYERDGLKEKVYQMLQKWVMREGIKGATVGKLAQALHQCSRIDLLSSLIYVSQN
In words: Inhibition of recombinant GST-tagged RIP1 (unknown origin) after 4 hrs by ADP-Glo kinase assay. On the technique in general: In ADP-Glo the light output rises with the ADP produced.

In data set [9] the test system is Mus musculus. In words: Protection against TNFalpha-induced mortality in C57BL/6J mouse assessed as survival rate at 6 mg/kg, ip administered as single dose 17 mins before TNFalpha injection measured every 30 mins up to 60 hrs post TNFalpha injection (reference value: 50%). In kind it is functional.
For data set [10], the target named is Receptor-interacting serine/threonine-protein kinase 3 (Homo sapiens) (UniProt Q9Y572). In words: Inhibition of full length recombinant human N-terminal GST-tagged RIP3 expressed in baculovirus infected sf9 cells at 10 uM using MBP as substrate preincubated for 15 mins followed by MBP/ATP mixture addition measured after 90 mins by ADP-Glo kinase assay.

Structures are written as SMILES. Calls of active or inactive are those of the source. The calls are words filed in the database; no cut-off is given here. A value given as a limit tells only on which side of the number the result lay.

By half-life is commonly meant the time in which the quantity being followed falls by half. As a reminder, the IC50 is the concentration needed to halve the response being measured.

Chain of Indoleamine 2,3-dioxygenase 1 (P14902 whole entry): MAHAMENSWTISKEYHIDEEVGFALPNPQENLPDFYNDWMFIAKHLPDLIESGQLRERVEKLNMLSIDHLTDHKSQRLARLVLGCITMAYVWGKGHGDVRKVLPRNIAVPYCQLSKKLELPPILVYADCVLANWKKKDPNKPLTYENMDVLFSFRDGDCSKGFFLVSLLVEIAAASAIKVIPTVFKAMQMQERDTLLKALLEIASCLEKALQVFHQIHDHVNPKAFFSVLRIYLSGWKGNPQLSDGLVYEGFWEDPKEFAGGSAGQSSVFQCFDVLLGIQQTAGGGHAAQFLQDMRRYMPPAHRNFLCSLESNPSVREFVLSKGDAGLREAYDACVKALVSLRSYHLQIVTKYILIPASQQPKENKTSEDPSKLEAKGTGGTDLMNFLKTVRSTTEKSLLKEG
Chain of Receptor-interacting serine/threonine-protein kinase 3 (Homo sapiens) (Q9Y572 whole entry, looked up): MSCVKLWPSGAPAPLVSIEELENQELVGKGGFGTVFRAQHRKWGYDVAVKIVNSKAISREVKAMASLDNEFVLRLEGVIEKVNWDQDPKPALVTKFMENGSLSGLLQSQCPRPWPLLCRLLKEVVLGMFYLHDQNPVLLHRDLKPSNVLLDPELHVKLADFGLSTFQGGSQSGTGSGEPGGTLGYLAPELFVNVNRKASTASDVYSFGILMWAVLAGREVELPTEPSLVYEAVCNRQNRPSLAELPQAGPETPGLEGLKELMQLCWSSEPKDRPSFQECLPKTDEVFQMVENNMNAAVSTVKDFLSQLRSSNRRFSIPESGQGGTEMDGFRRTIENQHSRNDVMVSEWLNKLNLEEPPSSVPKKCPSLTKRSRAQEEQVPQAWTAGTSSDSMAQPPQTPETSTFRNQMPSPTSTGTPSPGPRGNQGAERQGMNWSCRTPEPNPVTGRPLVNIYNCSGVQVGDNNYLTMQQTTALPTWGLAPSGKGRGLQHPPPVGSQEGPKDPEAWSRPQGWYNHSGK

As to `CCC(C)(C)C(=O)N(O)Cc1ccc(F)c(F)c1`, the microsomal CLint in data set [1] was 6.5 µL/min/mg; in data set [4], 61.4 µL/min/mg. Also, the half-life in data set [2] worked out at 107 min; in data set [3] it was 11.3 min.

Consider `CN1C(=O)C(Cc2c[nH]c3ccccc23)NC1=S` (stereo not drawn) [NECROSTATIN], for which, in [5], the “inhibition (INH)” value is “Active”. The inhibition entry in the data set on Mus musculus [6] and with Mus musculus [7] was “Active” each time. Besides, in [8], the IC50 was 760 nM. Moreover, in the data set with Mus musculus [9], the survival at 6 mg/kg is 60%. The inhibition result in data set [10] was “inactive”.

`CCC(C)(C)C(=O)NC(C)c1ccccc1` (stereo not drawn): the half-life in data set [2] is over 200 min.

`CCC(C)(C)C(=O)N(O)Cc1ccc(F)c(F)c1F`: the microsomal CLint amounted to 13.1 µL/min/mg in [1] and 49.9 µL/min/mg in data set [4]. In addition, the half-life was found to be 52.9 min in data set [2] and 13.9 min in data set [3].

In the case of `CCC(C)(C)C(=O)NCc1ccccc1`, the half-life in [2] is over 200 min.

`CCC(C)(C)C(=O)N(O)Cc1cc(F)cc(F)c1F`: the microsomal CLint in [1] worked out at 10.4 µL/min/mg; in [4] it was 75.3 µL/min/mg. Also, the half-life in data set [2] is 66.6 min; in data set [3], 9.21 min.

For the compound `CCC(C)(C)C(=O)NC(CO)c1ccccc1` (stereo not drawn), the half-life in data set [2] is over 200 min.

On to `CCC(C)(C)C(=O)N(O)Cc1cc(F)c(F)c(F)c1`, for which the microsomal CLint in [1] came out at 10.5 µL/min/mg; in data set [4], 87.8 µL/min/mg. The half-life in data set [2] was 66 min; in data set [3] it was 7.89 min.

With `CCC(C)(C)C(=O)N(O)Cc1ccc(F)cc1F`, the microsomal CLint turned out to be 3.5 µL/min/mg in [1] and 29.9 µL/min/mg in data set [4]. For the same compound, the half-life in data set [2] is 198 min; in data set [3], 23.2 min.

In the case of `CCC(C)(C)C(=O)N(O)Cc1ccc(F)cc1`, the microsomal CLint amounted to 3.9 µL/min/mg in data set [1] and 28.8 µL/min/mg in data set [4]. Also, the results for the half-life in [2] and in [3] were 178 min and 24.1 min, respectively.
